From ChEMBL document CHEMBL5058577, “EUbOPEN Chemogenomics Library 2 (Multiplex)” (2022)

Tested on: U2OS
Assay: Multiplex assay against U2OS
Type: toxicity, cell-based
Settings: human
Procedure, shortened: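 With compound added, live cells were imaged on a CQ1 microscope at 37°C and 5% CO2; staining with Hoechst33342, BioTracker Green Microtubule Cytoskeleton Dye, MitoTracker Red and Annexin V Alexa Fluor 680 had been done at seeding. The CellPathfinder machine-learning gating scheme split cells into Hoechst high-intensity objects or normal cells, normal cells into healthy, pyknosed or fragmented nuclei, and pyknosed cells into mitotic or apoptotic. The tubulin, mitochondrial-mass and membrane-permeability phenotypes are per cents of healthy-nucleus cells.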

[1] = 12 h, 1 µM, compound concentration 1 uM, replicate 1
[2] = 12 h, 1 µM, compound concentration 1 uM, replicate 2
[3] = 12 h, 10 µM, compound concentration 10 uM, replicate 1
[4] = 12 h, 10 µM, compound concentration 10 uM, replicate 2
[5] = 24 h, 1 µM, compound concentration 1 uM, replicate 1
[6] = 24 h, 1 µM, compound concentration 1 uM, replicate 2
[7] = 24 h, 10 µM, compound concentration 10 uM, replicate 1
[8] = 24 h, 10 µM, compound concentration 10 uM, replicate 2
[9] = 48 h, 1 µM, compound concentration 1 uM, replicate 1
[10] = 48 h, 1 µM, compound concentration 1 uM, replicate 2
[11] = 48 h, 10 µM, compound concentration 10 uM, replicate 1
[12] = 48 h, 10 µM, compound concentration 10 uM, replicate 2

## O=c1ccc2ccc(OCCCCN3CCN(c4cccc5sccc45)CC3)cc2[nH]1 [BREXPIPRAZOLE]
[1]
  Population Apoptotic (%): 73%
  Population Fragmented Nuclei (%): 23%
  Population Healthy Nuclei (%): 62%
  Population Hoechst High Intensity Objects (%): 6%
  Population Membrane Permeable-Phenotype (%): 40%
  Population Mitochondria Different-Phenotype (%): 19%
  Population Mitotic Cells (%): 26%
  Population Normal (%): 93%
  Population Pyknosed Nuclei (%): 13%
  Population Tubulin-Different-Phenotype (%): 36%
  Total Cell Count: 178
[2]
  Population Apoptotic (%): 55%
  Population Fragmented Nuclei (%): 16%
  Population Healthy Nuclei (%): 69%
  Population Hoechst High Intensity Objects (%): 2%
  Population Membrane Permeable-Phenotype (%): 32%
  Population Mitochondria Different-Phenotype (%): 24%
  Population Mitotic Cells (%): 44%
  Population Normal (%): 97%
  Population Pyknosed Nuclei (%): 14%
  Population Tubulin-Different-Phenotype (%): 30%
  Total Cell Count: 126
[3]
  Population Apoptotic (%): 86%
  Population Fragmented Nuclei (%): 31%
  Population Healthy Nuclei (%): 27%
  Population Hoechst High Intensity Objects (%): 6%
  Population Membrane Permeable-Phenotype (%): 57%
  Population Mitochondria Different-Phenotype (%): 82%
  Population Mitotic Cells (%): 13%
  Population Normal (%): 93%
  Population Pyknosed Nuclei (%): 41%
  Population Tubulin-Different-Phenotype (%): 83%
  Total Cell Count: 220
[4]
  Population Apoptotic (%): 82%
  Population Fragmented Nuclei (%): 21%
  Population Healthy Nuclei (%): 43%
  Population Hoechst High Intensity Objects (%): 9%
  Population Membrane Permeable-Phenotype (%): 53%
  Population Mitochondria Different-Phenotype (%): 90%
  Population Mitotic Cells (%): 17%
  Population Normal (%): 90%
  Population Pyknosed Nuclei (%): 35%
  Population Tubulin-Different-Phenotype (%): 95%
  Total Cell Count: 109
[5]
  Population Apoptotic (%): 68%
  Population Fragmented Nuclei (%): 26%
  Population Healthy Nuclei (%): 55%
  Population Hoechst High Intensity Objects (%): 3%
  Population Membrane Permeable-Phenotype (%): 19%
  Population Mitochondria Different-Phenotype (%): 22%
  Population Mitotic Cells (%): 31%
  Population Normal (%): 96%
  Population Pyknosed Nuclei (%): 18%
  Population Tubulin-Different-Phenotype (%): 18%
  Total Cell Count: 181
[6]
  Population Apoptotic (%): 66%
  Population Fragmented Nuclei (%): 12%
  Population Healthy Nuclei (%): 67%
  Population Membrane Permeable-Phenotype (%): 22%
  Population Mitochondria Different-Phenotype (%): 28%
  Population Mitotic Cells (%): 33%
  Population Pyknosed Nuclei (%): 19%
  Population Tubulin-Different-Phenotype (%): 16%
  Total Cell Count: 128
[7]
  Population Apoptotic (%): 93%
  Population Fragmented Nuclei (%): 30%
  Population Healthy Nuclei (%): 25%
  Population Hoechst High Intensity Objects (%): 13%
  Population Membrane Permeable-Phenotype (%): 47%
  Population Mitochondria Different-Phenotype (%): 67%
  Population Mitotic Cells (%): 6%
  Population Normal (%): 86%
  Population Pyknosed Nuclei (%): 44%
  Population Tubulin-Different-Phenotype (%): 76%
  Total Cell Count: 213
[8]
  Population Apoptotic (%): 91%
  Population Fragmented Nuclei (%): 19%
  Population Healthy Nuclei (%): 26%
  Population Hoechst High Intensity Objects (%): 22%
  Population Membrane Permeable-Phenotype (%): 56%
  Population Mitochondria Different-Phenotype (%): 86%
  Population Mitotic Cells (%): 8%
  Population Normal (%): 77%
  Population Pyknosed Nuclei (%): 54%
  Population Tubulin-Different-Phenotype (%): 91%
  Total Cell Count: 112
[9]
  Population Apoptotic (%): 64%
  Population Fragmented Nuclei (%): 21%
  Population Healthy Nuclei (%): 61%
  Population Hoechst High Intensity Objects (%): 4%
  Population Membrane Permeable-Phenotype (%): 9%
  Population Mitochondria Different-Phenotype (%): 12%
  Population Mitotic Cells (%): 35%
  Population Normal (%): 95%
  Population Pyknosed Nuclei (%): 16%
  Population Tubulin-Different-Phenotype (%): 8%
  Total Cell Count: 240
[10]
  Population Apoptotic (%): 73%
  Population Fragmented Nuclei (%): 22%
  Population Healthy Nuclei (%): 56%
  Population Hoechst High Intensity Objects (%): 2%
  Population Membrane Permeable-Phenotype (%): 34%
  Population Mitochondria Different-Phenotype (%): 31%
  Population Mitotic Cells (%): 26%
  Population Normal (%): 97%
  Population Pyknosed Nuclei (%): 21%
  Population Tubulin-Different-Phenotype (%): 18%
  Total Cell Count: 161
[11]
  Population Apoptotic (%): 96%
  Population Fragmented Nuclei (%): 45%
  Population Healthy Nuclei (%): 12%
  Population Hoechst High Intensity Objects (%): 26%
  Population Membrane Permeable-Phenotype (%): 45%
  Population Mitochondria Different-Phenotype (%): 30%
  Population Mitotic Cells (%): 3%
  Population Normal (%): 73%
  Population Pyknosed Nuclei (%): 41%
  Population Tubulin-Different-Phenotype (%): 40%
  Total Cell Count: 215
[12]
  Population Apoptotic (%): 100%
  Population Fragmented Nuclei (%): 29%
  Population Healthy Nuclei (%): 14%
  Population Hoechst High Intensity Objects (%): 32%
  Population Membrane Permeable-Phenotype (%): 70%
  Population Mitochondria Different-Phenotype (%): 90%
  Population Mitotic Cells (%): 0%
  Population Normal (%): 67%
  Population Pyknosed Nuclei (%): 56%
  Population Tubulin-Different-Phenotype (%): 90%
  Total Cell Count: 105
